Values after ≈ are worked out from the molar mass of the structure shown.
How the values were obtained:
MDCK [1] = assay: Antiviral activity of compound was tested against influenza A,H3N2 virus infected MDCK cell lines.; type: functional; settings: Canis lupus familiaris
HeLa [2] = assay: Antiviral activity of compound was tested against polio-1 virus infected HeLa cell lines.; type: functional; settings: Homo sapiens
Method in brief: (§1)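 Vero (African green monkey kidney), HeLa (human epithelial) or HEL (human embryonic lung) cell monolayers infected with the virus. Readout is the minimum inhibitory concentration that reduces virus-induced cytopathicity by 50%. Values are averages of at least two separate experiments.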

Human alphaherpesvirus 2 = assay: Antiviral activity against HSV-2 virus infected HEF cell lines.; type: functional
Method in brief: (§2)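 Human embryonic fibroblasts, from embryonic lung or embryonic skin-muscle, infected with the virus. Endpoint is the minimum inhibitory concentration that reduces virus-induced cytopathicity by 50%. Values are averages of at least two separate experiments.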

CCRF-CEM [3] = assay: Antiviral activity of compound was tested against viability virus infected CEM cell lines.; type: functional; settings: Homo sapiens
[4] = Antiviral activity against influenza A,H2N2 virus infected MDCK cell lines.; type: functional
HeLa [5] = assay: Antiviral activity of compound was tested against morphology virus infected HeLa cell lines.; type: functional; settings: Homo sapiens
MDCK [6] = assay: Antiviral activity tested against influenza A,H1N1 virus infected MDCK cell lines.; type: functional; settings: Canis lupus familiaris
Vero [7] = assay: Antiviral activity of compound were tested against semliki forest virus infected vero cell lines.; type: functional; settings: Chlorocebus sabaeus; method in brief: as §1
CCRF-CEM [8] = assay: Antiviral activity of compound were tested against HIV-2 virus infected CEM cell lines.; type: functional; settings: Homo sapiens
Human alphaherpesvirus 1 [9] = assay: Antiviral activity against TK-HSV-1 virus infected HEF cell lines.; type: functional; method in brief: as §2
MDCK [10] = assay: Antiviral activity of compound was tested against morphology virus infected MDCK cell lines.; type: functional; settings: Canis lupus familiaris
HeLa [11] = assay: Antiviral activity of compound was tested against Coxsackie B4 virus infected HeLa cell lines.; type: functional; settings: Homo sapiens; method in brief: as §1
Vero [12] = assay: Antiviral activity of compound was tested against Coxsackie B4 virus infected vero cell lines.; type: functional; settings: Chlorocebus sabaeus; method in brief: as §1
HeLa [13] = assay: Antiviral activity of compound was tested against stomatitis virus infected HeLa cell lines.; type: functional; settings: Homo sapiens; method in brief: as §1
HEL [14] = assay: Antiviral activity of compound was tested against HCMV virus infected HEL cell lines.; type: functional; settings: Homo sapiens; method in brief: as §1
MDCK [15] = assay: Antiviral activity of compound was tested against influenza […] virus infected MDCK cell lines; type: functional; settings: Canis lupus familiaris
CCRF-CEM [16] = assay: Antiviral activity of compound was tested against HIV-1 virus infected CEM cell lines.; type: functional; settings: Homo sapiens
Vero [17] = assay: Antiviral activity of compound was tested against morphology virus infected Vero cell lines.; type: functional; settings: Chlorocebus sabaeus
HEL [18] = assay: Antiviral activity of compound was tested against proliferation virus infected HEL cell lines.; type: functional; settings: Homo sapiens
HEF [19] = assay: Antiviral activity of compound was tested against morphology virus infected HEF cell lines.; type: functional; settings: Homo sapiens
Vero [20] = assay: Antiviral activity of compound was tested against sindbis virus infected vero cell lines.; type: functional; settings: Chlorocebus sabaeus; method in brief: as §1
Vero [21] = assay: Antiviral activity of compound was tested against reo1 virus infected vero cell lines.; type: functional; settings: Chlorocebus sabaeus; method in brief: as §1
HEL [22] = assay: Antiviral activity of compound was tested against TK-VZV virus infected HEL cell lines.; type: functional; settings: Homo sapiens; method in brief: as §1
Vaccinia virus = assay: Antiviral activity against vaccinia virus infected HEF cell lines.; type: functional; settings: Orthopoxvirus vaccinia; method in brief: as §2
Human alphaherpesvirus 1 [23] = assay: Antiviral activity against HSV-1 virus infected HEF cell lines.; type: functional; method in brief: as §2
[24] = tested on: Vesicular stomatitis virus; assay: Antiviral activity against vesicular stomatitis virus infected HEF cell lines.; type: functional; method in brief: as §2
Vero [25] = assay: Antiviral activity of compound was tested against parainfluenza 3,[…] virus infected Vero cell lines.; type: functional; settings: Chlorocebus sabaeus; method in brief: as §1
HEL [26] = assay: Antiviral activity of compound was tested against TK+VZV virus infected HEL cell lines.; type: functional; settings: Homo sapiens; method in brief: as §1
Human respirovirus 3 = assay: Antiviral activity against parainfluenza 3 virus infected Vero cell lines.; type: functional; method in brief: as §1
HEF [27] = assay: Antiviral activity of compound was tested against vaccinia virus infected HEF cell lines.; type: functional; settings: Homo sapiens; method in brief: as §2
[28] = tested on: Human immunodeficiency virus 2; assay: Antiviral activity against HIV-2 virus infected CEM cell lines.; type: functional, CCRF-CEM
HEF [29] = assay: Antiviral activity of compound was tested against vesicular virus infected HEF cell lines.; type: functional; settings: Homo sapiens; method in brief: as §2

| SMILES | MIC50 (MDCK [1]) [µg/mL] | MIC50 (HeLa [2]) [µg/mL] | MIC50 (Human alphaherpesvirus 2) [µg/mL] | MIC50 (CCRF-CEM [3]) [µg/mL] | MIC50 [4] [µg/mL] | MIC50 (HeLa [5]) [µg/mL] | MIC50 (MDCK [6]) [µg/mL] | MIC50 (Vero [7]) [µg/mL] | MIC50 (Human alphaherpesvirus 1 [9]) [µg/mL] | MIC50 (MDCK [10]) [µg/mL] | MIC50 (HeLa [11]) [µg/mL] | MIC50 (Vero [12]) [µg/mL] | MIC50 (HeLa [13]) [µg/mL] | MIC50 (HEL [14]) [µg/mL] | MIC50 (MDCK [15]) [µg/mL] | MIC50 (CCRF-CEM [16]) [µg/mL] | MIC50 (Vero [17]) [µg/mL] | MIC50 (HEL [18]) [µg/mL] | MIC50 (HEF [19]) [µg/mL] | MIC50 (Vero [20]) [µg/mL] | also measured |
| --- | --- | --- | --- | --- | --- | --- | --- | --- | --- | --- | --- | --- | --- | --- | --- | --- | --- | --- | --- | --- | --- |
| CN1CCOCC12C1CC3CC(C1)CC2C3 (stereo unspecified) | 53 (≈ 239 µM) | > 400 | > 400 | > 200 | 4.3 (≈ 19.4 µM) | > 400 | 22 (≈ 99.4 µM) | > 400 | > 400 | > 250 | > 400 | > 400 | > 400 | > 50 | 60 (≈ 271 µM) | 158 (≈ 714 µM) | > 400 | > 50 | > 400 | > 400 | MIC50 (CCRF-CEM [8]): > 200 µg/mL; MIC50 (Vero [21]): > 400 µg/mL; MIC50 (HEL [22]): > 50 µg/mL; MIC50 (Vaccinia virus): > 400 µg/mL; MIC50 (Human alphaherpesvirus 1 [23]): > 400 µg/mL; MIC50 [24]: > 400 µg/mL; MIC50 (Vero [25]): > 400 µg/mL; MIC50 (HEL [26]): > 50 µg/mL |
| CN(C)CC1CCCN1C12CC3CC(CC(C3)C1)C2 (stereo unspecified) | 73 (≈ 278 µM) | > 400 | > 200 | > 200 | 32.5 (≈ 124 µM) | > 400 | > 70 | > 400 | > 200 | > 250 | > 400 | > 400 | > 400 | > 50 | 60 (≈ 229 µM) | 115 (≈ 438 µM) | > 400 | > 50 | > 400 | > 400 | MIC50 (Human respirovirus 3): > 400 µg/mL; MIC50 (Vero [21]): > 400 µg/mL; MIC50 (HEL [22]): > 50 µg/mL; MIC50 (Human alphaherpesvirus 1 [23]): > 200 µg/mL; MIC50 (HEF [27]): > 200 µg/mL; MIC50 [28]: > 200 µg/mL; MIC50 (HEL [26]): > 50 µg/mL; MIC50 (HEF [29]): > 200 µg/mL |

— ChEMBL document CHEMBL1129609, “Synthesis and antiviral activity evaluation of some new aminoadamantane derivatives. 2” (1996)
